# An excerpt weighted towards active compounds, which were near 4.2% of everything screened.
# Rad51 HR inh = blocks human Rad51 in homologous recombination. actives 0.085% (n = 200,000). hRad51 DNA strand exchange, fluorescence dequenching. inhibition, % at 10 µM. AID 1385. Q06609;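 active = inhibition above 40% at the single screening dose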
#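 Read-out basis: percent inhibition relative to plate controls and blanks / Assay system: human Rad51 nucleoprotein filaments preassembled on unlabelled ssDNA / Timing: filaments 15 min 37 °C, then compound 30 min / Control set: per-plate controls and blanks / Technique: fluorescence dequenching at 485/520 nm / Compound: 10 µM final, single point / Also added: Fluorescein- and BHQ1-tagged 47-mer duplex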
# Ins promoter up = MIN6 insulin promoter up-regulation | MIN6 insulin promoter-GFP reporter, high-content imaging; stronger effect = higher value | z-score at 5 µM | actives 0.3% (n = 190,000);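 active = z-score above 3 at 5 µM with at least 500 cells counted in the well; inconclusive = wells under 500 cells, flagged as cytotoxic or low count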
# Autophagy HCS = modulators of autophagy; actives 0.98% (n = 190,000); calls only at 10 µM (by protocol); MEF GFP-LC3 puncta imaging; test concentration mostly 10 µM;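 active = percentage of spot-positive cells more than 3 SD above its plate mean, without a fluorescence outlier flag or 80% toxicity; inconclusive = no clear call, values can overlap the other calls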
# WT yeast gro inh = growth inhibition of WT yeast, mitochondrial fusion screen | mitochondrial fusion phenotypic screen, WT strain | inhibition, % at 10 µM | actives 2.1% (n = 190,000); in the data active = inhibition above about 58%; tested in S. cerevisiae
# SKKanGAS inh = blocks kanamycin growth of S. pyogenes SKKanGAS strain; actives 1.3% (n = 300,000); BacTiter-Glo, 6 h; inhibition, % at 7.5 µM;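 active = mean replicate score, as percent of positive control median, at least 50; inconclusive = mean below 50 but one replicate at or above 50; inactive = mean and every replicate below 50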;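 note: strain carries kanamycin resistance gene driven by streptokinase promoter and grows in 40 µg/ml kanamycin; loss of luminescence reflects streptokinase promoter inhibition or plain growth inhibition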
# KCC2 mod = modulators of human KCC2 chloride dependent transport | KCC2 cells, thallium flux FluoZin-2 fluorescence | AID 1456 | Q9H2X9 | B-score of Tl+ flux slope (higher = more flux/activation; lower = inhibition) at 10 µM | actives 2.2% (n = 190,000);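 active = thallium flux slope and its plate-corrected score both differing from the plate sample mean at a set confidence after two filtering rounds, in either direction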;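 note: slope of fluorescence scaled to starting intensity during 10 to 20 s after thallium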
# KCC2 secondary = KCC2 (human) modulation, secondary assay; normalised thallium flux (F/F0 slope) at 10 µM; AID 1713; actives 15% (n = 3,700); shares compounds with KCC2 mod; HEK293-KCC2, thallium flux, FluoZin2 fluorescence; stronger effect = higher value;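 active = thallium flux slope above the same plate's solvent-only control mean plus 3 SD; inconclusive = the two replicate wells disagree; inactive = no significant difference from solvent-only control wells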
# KCC2 bumet counter = thallium flux persisting under bumetanide in KCC2 cells, counter-screen secondary assay. shares compounds with KCC2 mod. actives 49% (n = 3,700). AID 1714. HEK293-KCC2 + bumetanide/ouabain, thallium flux FluoZin2; stronger effect = higher value. normalized thallium flux at 10 µM;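 active = thallium entry rate above the same plate's blocked-transporter control wells by more than 3 SD; inconclusive = the two repeat wells disagree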;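 note: raw slope of fluorescence over initial fluorescence between 10 and 20 s after thallium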
# KCC2 sec2 = KCC2 (human) modulation, second secondary assay; shares compounds with KCC2 mod; normalized thallium flux at 10 µM; HEK293-KCC2, thallium flux FluoZin2 fluorescence; actives lie on both sides; F/F0 rise rate, 10–20 s post-thallium; actives 23% (n = 3,700); AID 1715;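 active = thallium flux slope more than 3 SD above or below the plate's solvent-only control mean, mostly below; inconclusive = the two repeat wells disagreed; inactive = no significant shift from solvent-only controls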
# HEK counter1 = counter-screen for KCC2 modulators: effect in parental HEK293 cells | shares compounds with KCC2 mod | thallium flux FluoZin2, ouabain; baseline-ratio fluorescence slope, 10–20 s after thallium | thallium flux rate (normalised fluorescence) at 10 µM | actives 46% (n = 3,700) | AID 1716;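 active = thallium flux rate significantly above the same plate's solvent-only control wells, beyond their mean plus 3 SD; inconclusive = the two replicate wells gave conflicting results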
# KCC2 ouabain = KCC2 (human) modulation, ouabain retest; shares compounds with KCC2 mod; HEK293-KCC2, thallium flux FluoZin2 fluorescence; bidirectional: low = inhibitor, high = activator; raw Tl+ flux slope (below DMSO = inhibition, above = activation) at 10 µM; actives 48% (n = 3,700);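 active = thallium flux slope beyond 3 SD from same-plate DMSO control mean in most replicates, usually higher, sometimes lower; inconclusive = repeat tests gave conflicting results; inactive = no significant difference from controls in most replicates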;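 note: slope of initial-normalized fluorescence between seconds 10 and 20 after thallium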
# HEK293 Tl flux2 = counter-screen for KCC2 modulators: effect in parental HEK293 cells. shares compounds with KCC2 mod. thallium flux FluoZin-2 fluorescence slope. thallium flux slope at 10 µM. actives 33% (n = 3,700). AID 1718;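 active = thallium flux slope above the same plate's solvent-control mean plus 3 SD in both duplicate wells; inconclusive = duplicate wells that disagreed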;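 note: run without ouabain in cells lacking the KCC2 cotransporter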
# Hits are given with their value; . = inactive; ? = inconclusive; / = no result given.
SMILES,Rad51 HR inh,Ins promoter up,Autophagy HCS,WT yeast gro inh,SKKanGAS inh,KCC2 mod,KCC2 secondary,KCC2 bumet counter,KCC2 sec2,HEK counter1,KCC2 ouabain,HEK293 Tl flux2
CCOCCn1ccc2c(OCC(=O)NCc3ccccc3)cccc2c1=O,/,/,/,/,.,/,/,/,/,/,/,/
CC1Cc2ccccc2N1C(=O)CCn1c(=O)sc2ccccc21 (centres undefined),.,.,/,.,.,-1.7,0.0041,0.0033,0.021,?,0.013,?
CC1CN(S(=O)(=O)c2ccc(NC(=O)CCN3C(=O)c4ccccc4C3=O)cc2)CC(C)O1 (centres undefined),/,.,.,.,.,-3.9,.,.,.,.,.,.
COc1ccc(C(=O)NNC(=S)NC(=O)C(C)(C)C)cc1,.,.,.,.,68,24,0.024,0.036,?,0.043,0.042,0.014
CCn1c(-c2cc(-c3ccc(C)cc3)nc3ccccc23)n[nH]c1=S,.,.,.,.,.,7.91,?,0.0491,.,0.0155,0.039,0.0175
CCCCC(=O)NNC(=O)N1c2ccccc2Sc2ccccc21,/,/,/,/,.,/,/,/,/,/,/,/
COc1ccc(C2c3sc(=O)[nH]c3SC3C(=O)N(c4ccccc4)C(=O)C32)cc1 (centres undefined),.,.,/,.,.,-5.9,.,0.0087,0.022,0.0097,0.011,.
CCN1CCN(c2ccc(S(=O)(=O)N3CCOCC3)cc2NC(=O)c2ccc(Cl)s2)CC1,/,/,/,/,.,/,/,/,/,/,/,/
COc1ccc(-c2ccc3oc(-c4ccsc4)cc3c2)cc1,.,/,/,/,.,/,/,/,/,/,/,/
CCC1CCCCN1C(=O)c1c[nH]c2ccc(S(=O)(=O)N(C)c3ccc(Cl)cc3)cc2c1=O (centres undefined),.,/,.,.,.,/,.,?,?,.,.,.
O=C(NCCc1c[nH]c2ccccc12)c1cc(S(=O)(=O)N2CCCCC2)ccc1N1CCOCC1,.,.,.,.,.,/,.,.,?,.,0.015,.
CN1CCN(C(=S)NC(=O)c2ccc(Br)cc2)CC1,/,.,/,/,.,12,?,0.016,.,0.012,0.026,.
COc1c(C)cc(Br)cc1C(=O)Nc1ccccc1N1CCN(C(=O)c2ccccc2)CC1,.,.,.,.,.,.,/,/,/,/,/,/
O=C1CS/C(=C/C(=O)c2cccc(Cl)c2)N1,.,.,.,.,.,6.8,?,0.024,.,0.011,0.051,0.011
CC(C)NC(=O)c1ccc2c(=O)n(C3CCCC3)c(=S)[nH]c2c1,.,.,.,.,.,.,/,/,/,/,/,/
Cc1ccnc(NS(=O)(=O)c2cc(C(F)(F)F)ccc2Cl)c1,/,.,/,/,.,.,/,/,/,/,/,/
CCCn1nc(C(=O)Oc2ccc3c(C)cc(=O)oc3c2)c2ccccc2c1=O,.,.,.,.,.,.,/,/,/,/,/,/
CC1CCCCN1C(=O)CSc1ccc(-c2ccc(F)cc2)nn1 (centres undefined),.,.,.,.,.,/,.,.,0.0282,.,0.017,.
COc1ccc(N2CCN(C(=O)C3CCCN3S(=O)(=O)c3cccc4nsnc34)CC2)cc1 (centres undefined),/,/,/,/,.,/,/,/,/,/,/,/
